ChEMBL document CHEMBL1123678, “Octahydropyrazino[2',3':3,4]pyrido[1,2-a]indoles. A new class of potent antihypertensive agents” (1987)
Activity calls are given as the source filed them. No cut-off for these calls is given here.

Assays:
Rattus norvegicus [1] = assay: Antihypertensive activity was determined in cannulated spontaneously hypertensive rats(SHR) and maximum decrease of mean arterial blood pressure (MABP) at 10 mg/kg oral dose; assay type: functional, Artery
In short: (§1)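 Cannulated SHR given compound by gastric gavage in 0.5% methylcellulose (5 mL/kg), doses 0.1–50 mg/kg, 4–8 animals per dose, after 1-h equilibration. MABP recorded for 4 h; maximal % decrease reported with time to peak effect. Significance by two-way analysis of variance.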

Rattus norvegicus [2] = assay: Vasopressor responses to epinephrine as a measure of the alpha-1-adrenoceptor blocking activity at 10 mg/kg administered orally was reported to be reversed; assay type: functional, organism-based; design: dose 10 mg/kg
Rattus norvegicus [3] = assay: Antihypertensive activity was determined in cannulated spontaneously hypertensive rats(SHR) and maximum decrease of mean arterial blood pressure (MABP) at 5 mg/kg oral dose; assay type: functional, Artery; in short: as §1
Rattus norvegicus [4] = assay: Antihypertensive activity was determined in cannulated spontaneously hypertensive rats(SHR) and activity rating was given with respect to MABP values at 25 mg/kg oral dose;MABP reduced by 15-25% and an appreciable antihypertensive at 2.5-5 mg/kg; assay type: functional, organism-based; design: dose 25 mg/kg
Rattus norvegicus [5] = assay: Antihypertensive activity was determined in cannulated spontaneously hypertensive rats(SHR) and maximum decrease of mean arterial blood pressure (MABP) at 25 mg/kg oral dose; assay type: functional, Artery; in short: as §1
Rattus norvegicus [6] = assay: Vasopressor responses to epinephrine as a measure of the alpha-1-adrenoceptor blocking activity at 25 mg/kg administered orally was reported to be slightly; assay type: functional, organism-based; design: dose 25 mg/kg
Rattus norvegicus [7] = assay: Antihypertensive activity was determined in cannulated spontaneously hypertensive rats(SHR) and heart rate response was reported to reduce by 10-25% after 4 hr at a peroral dose of 25 mg/kg; assay type: functional, organism-based; design: dose 25 mg/kg
Rattus norvegicus [8] = assay: Vasopressor responses to epinephrine as a measure of the alpha-1-adrenoceptor blocking activity at 10 mg/kg administered orally was reported to be potentiated; assay type: functional, organism-based; design: dose 10 mg/kg
Rattus norvegicus [9] = assay: Antihypertensive activity was determined in cannulated spontaneously hypertensive rats(SHR) and maximum decrease of mean arterial blood pressure (MABP) at 0.5 mg/kg oral dose; assay type: functional, Artery; in short: as §1
Rattus norvegicus [10] = assay: Antihypertensive activity was determined in cannulated spontaneously hypertensive rats(SHR) and maximum decrease of mean arterial blood pressure (MABP) at 1 mg/kg oral dose; assay type: functional, Artery; in short: as §1
Rattus norvegicus [11] = assay: Antihypertensive activity was determined in cannulated spontaneously hypertensive rats(SHR) and activity rating was given with respect to MABP values at 10 mg/kg oral dose;a decrease of MABP by >40% at 10 mg/kg and by 10-207; assay type: functional, organism-based
In short: (§2)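 Cannulated SHR dosed orally (gavage) in 0.5% methylcellulose, 5 mL/kg; 4–8 rats per dose. MABP monitored 4 h, maximal change taken. Rating scale: 0 = no significant activity at 50 mg/kg, stepping up to 6 = MABP fall >40% at 10 mg/kg and 10–20% at 0.25–1 mg/kg, based on % MABP decreases at set doses.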

Rattus norvegicus [12] = assay: Antihypertensive activity was determined in cannulated spontaneously hypertensive rats(SHR) and activity rating was given with respect to MABP values at 25 mg/kg oral dose;lowering MABP by 20-30% at 5 mg/kg and by 10-20% at 1-2.5 mg/kg; assay type: functional, organism-based; in short: as §2
Rattus norvegicus [13] = assay: Antihypertensive activity was determined in cannulated spontaneously hypertensive rats(SHR) and maximum decrease of mean arterial blood pressure (MABP) at 2.5 mg/kg oral dose; assay type: functional, Artery; in short: as §1
Rattus norvegicus [14] = assay: Antihypertensive activity was determined in cannulated spontaneously hypertensive rats(SHR) and heart rate response was reported to reduce by 10-25% after 4 hr at a peroral dose of 5 mg/kg; assay type: functional, organism-based; design: dose 5 mg/kg
Rattus norvegicus [15] = assay: Antihypertensive activity was determined in cannulated spontaneously hypertensive rats(SHR) and marked bradycardia was reported at a dose of 25 mg/kg; assay type: functional, organism-based; design: dose 25 mg/kg
Rattus norvegicus [16] = assay: Vasopressor responses to epinephrine as a measure of the alpha-1-adrenoceptor blocking activity at 2.5 mg/kg administered orally was reported to be antagonized; assay type: functional, organism-based; design: dose 2.5 mg/kg; conditions: filed as antagonist
Rattus norvegicus [17] = assay: Vasopressor responses to epinephrine as a measure of the alpha-1-adrenoceptor blocking activity at 25 mg/kg administered orally was reported to be antagonized; assay type: functional, organism-based; design: dose 25 mg/kg; conditions: filed as antagonist
Rattus norvegicus [18] = assay: Vasopressor responses to epinephrine as a measure of the alpha-1-adrenoceptor blocking activity at 5 mg/kg administered orally was reported to be antagonized; assay type: functional, organism-based; design: dose 5 mg/kg; conditions: filed as antagonist
Rattus norvegicus [19] = assay: Vasopressor responses to epinephrine as a measure of the alpha-1-adrenoceptor blocking activity at 0.25 mg/kg administered orally was reported to be reversed; assay type: functional, organism-based; design: dose 0.25 mg/kg
Rattus norvegicus [20] = assay: Vasopressor responses to epinephrine as a measure of the alpha-1-adrenoceptor blocking activity at 1 mg/kg administered orally was reported to be reversed; assay type: functional, organism-based; design: dose 1 mg/kg
Rattus norvegicus [21] = assay: Vasopressor responses to epinephrine as a measure of the alpha-1-adrenoceptor blocking activity at 2.5 mg/kg administered orally was reported to be reversed; assay type: functional, organism-based; design: dose 2.5 mg/kg
Rattus norvegicus [22] = assay: Antihypertensive activity was determined in cannulated spontaneously hypertensive rats(SHR) and heart rate response was reported to reduce by 10-25% after 4 hr at a peroral dose of 0.25 mg/kg; assay type: functional, organism-based; design: dose 0.25 mg/kg
Rattus norvegicus [23] = assay: Antihypertensive activity was determined in cannulated spontaneously hypertensive rats(SHR) and heart rate response was reported to reduce by 10-25% after 4 hr at a peroral dose of 1.0 mg/kg; assay type: functional, organism-based; design: dose 1 mg/kg
Rattus norvegicus [24] = assay: Antihypertensive activity was determined in cannulated spontaneously hypertensive rats(SHR) and heart rate response was reported to reduce by 10-25% after 4 hr at a peroral dose of 2.5 mg/kg; assay type: functional, organism-based; design: dose 2.5 mg/kg
Rattus norvegicus [25] = assay: Antihypertensive activity was determined in cannulated spontaneously hypertensive rats(SHR) and marked bradycardia was reported at a dose of 10 mg/kg; assay type: functional, organism-based; design: dose 10 mg/kg
Rattus norvegicus [26] = assay: Antihypertensive activity was determined in cannulated spontaneously hypertensive rats(SHR) and heart rate response was reported to reduce by 10-25% after 4 hr at a peroral dose of 10 mg/kg; assay type: functional, organism-based; design: dose 10 mg/kg
Rattus norvegicus [27] = assay: Antihypertensive activity was determined in cannulated spontaneously hypertensive rats(SHR) and maximum decrease of mean arterial blood pressure (MABP) at 50 mg/kg oral dose; assay type: functional, Artery; in short: as §1
Rattus norvegicus [28] = assay: Antihypertensive activity was determined in cannulated spontaneously hypertensive rats(SHR) and marked bradycardia was reported at a dose of 50 mg/kg; assay type: functional, organism-based; design: dose 50 mg/kg
Rattus norvegicus [29] = assay: Vasopressor responses to epinephrine as a measure of the alpha-1-adrenoceptor blocking activity at 0.5 mg/kg administered orally was reported to be antagonized; assay type: functional, organism-based; design: dose 0.5 mg/kg
Rattus norvegicus [30] = assay: Antagonism of vasopressor responses to epinephrine as a measure of the alpha-1-adrenoceptor blocking activity at 10 mg/kg administered orally was reported to have no change; assay type: functional, organism-based; design: dose 10 mg/kg

**Q.** Which “Decrease in MABP” value (Rattus norvegicus [1]) does the source give for CCN1CCN(CC)C2c3c(C)c4cc(Br)ccc4n3CCC21.Cl (stereo not drawn) here?
**A.** 15%

**Q.** What about the Activity (Rattus norvegicus [2]) of the same compound?
**A.** Vasopressor response reversed

**Q.** With Cc1c2n(c3ccccc13)CCC1C2N(C)CCN1C (stereo not drawn) as the compound, how does the “Decrease in MABP” value (Rattus norvegicus [1]) read?
**A.** 23%

**Q.** What about the “Decrease in MABP” value (Rattus norvegicus [3]) of the same compound?
**A.** 13%

**Q.** Cc1c2n(c3ccccc13)CCC1NCCNC21 (stereo not drawn) was tested. Which Activity rating (Rattus norvegicus [4]) did it give?
**A.** MABP reduced by 15-25% and an appreciable antihypertensive at 2.5-5 mg/kg

**Q.** What about the “Decrease in MABP” value (Rattus norvegicus [1]) of the same compound?
**A.** 19%

**Q.** And the “Decrease in MABP” value (Rattus norvegicus [5])?
**A.** 27%

**Q.** And the Activity (Rattus norvegicus [6])?
**A.** Vasopressor response potentiated

**Q.** And the HR (Rattus norvegicus [7])?
**A.** Heart rate response was reported to reduce by 10-25% after 4 hr at a peroral dose of 25 mg/kg

**Q.** And the Activity (Rattus norvegicus [8])?
**A.** Vasopressor response potentiated

**Q.** For COc1cc2nc(N3CCN(C(=O)c4ccco4)CC3)nc(N)c2cc1OC [PRAZOSIN], which “Decrease in MABP” value (Rattus norvegicus [9]) is on record?
**A.** 35%

**Q.** What about the “Decrease in MABP” value (Rattus norvegicus [1]) of the same compound?
**A.** 49%

**Q.** And the “Decrease in MABP” value (Rattus norvegicus [10])?
**A.** 46%

**Q.** And the Activity rating (Rattus norvegicus [11])?
**A.** Active

**Q.** How did the Activity rating (Rattus norvegicus [12]) turn out when O=C(NC1CCN(CCc2c[nH]c3ccccc23)CC1)c1ccccc1 [INDORAMIN] was run?
**A.** Active

**Q.** And the “Decrease in MABP” value (Rattus norvegicus [13])?
**A.** 12%

**Q.** And the “Decrease in MABP” value (Rattus norvegicus [5])?
**A.** 40%

**Q.** What about the “Decrease in MABP” value (Rattus norvegicus [3]) of the same compound?
**A.** 29%

**Q.** What about the HR (Rattus norvegicus [14]) of the same compound?
**A.** Active

**Q.** And the HR (Rattus norvegicus [15])?
**A.** Active

**Q.** What about the Activity (Rattus norvegicus [16]) of the same compound?
**A.** Antagonist

**Q.** What about the Activity (Rattus norvegicus [17]) of the same compound?
**A.** Antagonist

**Q.** What about the Activity (Rattus norvegicus [18]) of the same compound?
**A.** Antagonist

**Q.** Which results are given for CCN1CCN(C(C)C)C2CCn3c(c(C)c4ccccc43)C21 (stereo not drawn)?
**A.** Decrease in MABP (Rattus norvegicus [1]): 56%; Decrease in MABP (Rattus norvegicus [10]): 40%; Decrease in MABP (Rattus norvegicus [13]): 52%; Activity (Rattus norvegicus [19]): Vasopressor response reversed; Activity (Rattus norvegicus [20]): Vasopressor response reversed; Activity (Rattus norvegicus [21]): Vasopressor response reversed; HR (Rattus norvegicus [22]): Heart rate response was reported to reduce by 10-25% after 4 hr at a peroral dose of 0.25 mg/kg; HR (Rattus norvegicus [23]): Heart rate response was reported to reduce by 10-25% after 4 hr at a peroral dose of 0.25 mg/kg; HR (Rattus norvegicus [24]): Heart rate response was reported to reduce by 10-25% after 4 hr at a peroral dose of 0.25 mg/kg; Activity (Rattus norvegicus [2]): Vasopressor response reversed

**Q.** With Br.CCCN1CCN(CC)C2CCn3c(c(C)c4ccccc43)C21 (stereo not drawn) as the compound, how does the “Decrease in MABP” value (Rattus norvegicus [1]) read?
**A.** 42%

**Q.** What about the “Decrease in MABP” value (Rattus norvegicus [10]) of the same compound?
**A.** 13%

**Q.** And the “Decrease in MABP” value (Rattus norvegicus [13])?
**A.** 24%

**Q.** And the HR (Rattus norvegicus [25])?
**A.** Heart rate response was reported to reduce by 10-25% after 4 hr at a peroral dose of 1.0 mg/kg

**Q.** And the Activity (Rattus norvegicus [20])?
**A.** Vasopressor response reversed

**Q.** And the Activity (Rattus norvegicus [21])?
**A.** Vasopressor response reversed

**Q.** And the Activity (Rattus norvegicus [2])?
**A.** Vasopressor response reversed

**Q.** With CCCCN1CCN(CC)C2CCn3c(c(C)c4ccccc43)C21.Cl.Cl (stereo not drawn) as the compound, how does the “Decrease in MABP” value (Rattus norvegicus [1]) read?
**A.** 36%

**Q.** What about the “Decrease in MABP” value (Rattus norvegicus [10]) of the same compound?
**A.** 16%

**Q.** What about the Activity (Rattus norvegicus [20]) of the same compound?
**A.** Vasopressor response reversed

**Q.** What about the HR (Rattus norvegicus [26]) of the same compound?
**A.** Heart rate response was reported to reduce by 10-25% after 4 hr at a peroral dose of 10 mg/kg

**Q.** What about the Activity (Rattus norvegicus [2]) of the same compound?
**A.** Vasopressor response reversed

**Q.** For CCN1CCN(C(C)C)C2CCn3c(c(C)c4cc(OC)ccc43)C21.Cl.Cl (stereo not drawn), which “Decrease in MABP” value (Rattus norvegicus [9]) is on record?
**A.** 8%

**Q.** What about the “Decrease in MABP” value (Rattus norvegicus [27]) of the same compound?
**A.** 43%

**Q.** And the “Decrease in MABP” value (Rattus norvegicus [3])?
**A.** 33%

**Q.** What about the HR (Rattus norvegicus [28]) of the same compound?
**A.** Heart rate response was reported to reduce by 10-25% after 4 hr at a peroral dose of 5.0 mg/kg

**Q.** What about the Activity (Rattus norvegicus [29]) of the same compound?
**A.** Vasopressor response antagonized

**Q.** What does the source list for CCN1CCNC2CCn3c(c(C)c4ccccc43)C21 (stereo not drawn)?
**A.** Decrease in MABP (Rattus norvegicus [1]): 14%; Activity (Rattus norvegicus [30]): inactive; HR (Rattus norvegicus [26]): Heart rate response was reported to reduce by 10-25% after 4 hr at a peroral dose of 10 mg/kg
